Test results published in ChEMBL document CHEMBL3351820, “Development of novel membrane active lipidated peptidomimetics active against drug resistant clinical isolates” (Bioorg Med Chem, 2014).
Values after ≈ are worked out from the molar mass of the structure shown. Active and inactive are the calls of the source. The calls are words filed in the database; no cut-off is given here. Where a SMILES comes first, the peptide text is derived from it. [ ]: non-standard residue; d: D form. The star is where a group is joined. Myristoyl = CCCCCCCCCCCCCC(=O)*; 3Abz = Nc1cccc(C(=O)O)c1; Orn = NCCC[CH](N)C(=O)O

Legend:
[1] = tested on: Aspergillus fumigatus; assay: Antifungal activity against fluconazole-resistant Aspergillus fumigatus IGMC/LM1/0336 after 24 hrs by M27-A method; assay type: functional; details: IGMC/LM1/0336, 24 h
Summary of the method: (§1)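 Fungi at 2.5×10^3 cfu/mL in RPMI 1640 (L-glutamine, no glucose or NaHCO3, pH 7.0 with 0.165 M MOPS). Mixed 1:1 with serial 2-fold dilutions in water, incubated at 37 °C with shaking, 24 h for A. fumigatus and 48–72 h for C. albicans. Growth read by absorbance at 600 nm. MIC taken as the lowest concentration with no growth.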

[2] = tested on: Aspergillus niger; assay: Antifungal activity against Aspergillus niger ATCC 64028 after 24 hrs by M27-A method; assay type: functional; details: ATCC 64028, 24 h
Summary of the method: (§2)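 Fungi at 2.5×10^3 cfu/mL in RPMI 1640 (L-glutamine, no glucose or NaHCO3, buffered pH 7.0 with 0.165 M MOPS), mixed 1:1 with serial 2-fold aqueous dilutions. Incubated at 37 °C with shaking, 24 h for Aspergillus, 48-72 h for Candida and Cryptococcus; A600 read. MIC taken as lowest concentration with no growth.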

[3] = tested on: Escherichia coli; assay: Bactericidal activity against Escherichia coli MTCC 0723 at 4 to 8 times MIC by time-kill assay; assay type: functional, organism-based
Summary of the method: (§3)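 Time-kill: mid-log cells (2×10^5 CFU/mL) in MHB, untreated or exposed at 1, 2, 4 and 8×MIC at 37 °C. Aliquots taken at 0, 15, 30, 60, 120 and 240 min, serially 10-fold diluted, plated on Mueller-Hinton agar for 18 h at 37 °C. Log CFU/mL plotted against time versus untreated control; two independent experiments in triplicate.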

[4] = tested on: Escherichia coli; assay: Growth inhibition of Escherichia coli MTCC 0723 at 2 times MIC by time-kill assay; assay type: functional, organism-based; summary of the method: as §3
[5] = tested on: Escherichia coli; assay: Bactericidal activity against Escherichia coli MTCC 0723 assessed as log reduction in bacterial growth at 4 to 8 times MIC up to 30 mins by time-kill assay relative to control; assay type: functional; summary of the method: as §3
[6] = tested on: Staphylococcus aureus; assay: Bactericidal activity against Staphylococcus aureus MTCC 3160 assessed as log reduction in bacterial growth at 4 to 8 times MIC up to 30 mins by time-kill assay relative to control; assay type: functional; summary of the method: as §3
[7] = tested on: Staphylococcus aureus; assay: Bactericidal activity against Staphylococcus aureus MTCC 3160 at 4 to 8 times MIC by time-kill assay; assay type: functional, organism-based; summary of the method: as §3
[8] = tested on: Staphylococcus aureus; assay: Growth inhibition of Staphylococcus aureus MTCC 3160 at 2 times MIC by time-kill assay; assay type: functional, organism-based; summary of the method: as §3
[9] = Membrane permeabilization activity assessed as release of calcein from PE/PG liposomes at 4 ug/ml after 5 mins by spectrofluorimetry; assay type: ADME
Summary of the method: (§4)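 Calcein-loaded LUVs, PE/PG (bacterial mimic) or PC/PE/PI/ergosterol (fungal mimic), exposed to 1-20 μg/mL for 5 min before fluorescence reading. Triton X-100 in Tris-HCl/NaCl/EDTA buffer sets 100% leakage; % leakage = 100(F−F0)/(Ft−F0). Run in triplicate, two independent experiments, mean ± SD.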

[10] = Membrane permeabilization activity assessed as release of calcein from PC/PE/PI/ergosterol liposomes at 20 ug/ml after 5 mins by spectrofluorimetry; assay type: ADME; summary of the method: as §4
[11] = Membrane permeabilization activity assessed as release of calcein from PE/PG liposomes at 20 ug/ml after 5 mins by spectrofluorimetry; assay type: ADME; summary of the method: as §4
[12] = Membrane permeabilization activity assessed as release of calcein from PC/PE/PI/ergosterol liposomes at 4 ug/ml after 5 mins by spectrofluorimetry; assay type: ADME; summary of the method: as §4
[13] = tested on: Escherichia coli; assay: Membrane disruption effect in Escherichia coli MTCC 0723 assessed as surface blebs and aggregation at 4 times MIC by scanning electron microscopy; assay type: functional, organism-based
Summary of the method: (§5)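 SEM: E. coli and S. aureus at 1×10^6 CFU/mL in 10 mM PBS pH 7.4 with 100 mM NaCl, exposed at 4×MIC at 37 °C. […] After 30 min, cells fixed in 4% glutaraldehyde/0.2 M cacodylate for 3 h at 4 °C, ethanol-dehydrated, HMDS-dried, gold-coated (~20 nm).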

[14] = tested on: Staphylococcus aureus; assay: Membrane disruption effect in Staphylococcus aureus MTCC 3160 assessed as surface blebs and aggregation at 4 times MIC by scanning electron microscopy; assay type: functional, organism-based; summary of the method: as §5
[15] = tested on: Escherichia coli; assay: Binding affinity to Escherichia coli plasmid DNA at 12 ug/ml after 1 hr by gel retardation assay
Summary of the method: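 Gel retardation: 100 ng plasmid DNA from E. coli PGI/DML02292 mixed with varying peptide amounts in binding buffer (10 mM Tris-HCl pH 8.0, 5% glycerol, 1 mM EDTA, 1 mM DTT, 20 mM KCl, 50 μg/mL BSA). Held 1 h at room temperature, then run on 1% agarose in 0.5× TBE. Polymyxin B as standard.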

[16] = tested on: Staphylococcus aureus; assay: Antibacterial activity against methicillin-resistant Staphylococcus aureus PGI/ DML03149 clinical isolate after 16 days by serial passage resistance development assay; assay type: functional, organism-based
Summary of the method: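 MRSA clinical isolate serially passaged for 16 days. Each day MICs were set up in microtiter wells over doubling-dilution concentrations, 18 h incubation. Cells from triplicate wells at the concentration still permitting visible growth were diluted to about 2×10^5 CFU/mL to seed the next exposure. MIC was tracked across passages.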

[17] = Proteolytic stability assessed as alpha-chymotrypsin (unknown origin)-mediated degradation after 4 days by analytical RP-HPLC; assay type: ADME, Homo sapiens; details: 96 h
Summary of the method: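 Peptide (1 mg/mL sample solution) and enzyme solution (1 mg per 50 mL) in 0.1 M NH4HCO3 pH 8.2, combined with buffer and incubated at 37 °C. Aliquots taken over time, quenched with 10% formic acid. Remaining peptide quantified by C18 RP-HPLC with a water/acetonitrile gradient (0.05% TFA); enzyme-free control run alongside.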

[18] = tested on: Plasma; assay: Stability in human plasma after 24 hrs by analytical RP-HPLC; assay type: ADME, cell-free
Summary of the method: (§6)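 Heparinized fresh human plasma (1 mL) plus 50 μL of a […] aqueous stock, incubated at 37 °C. At intervals, 100 μL aliquots precipitated with 200 μL 95% ethanol, held 15 min at 4 °C, spun at 18,000 g for 2 min. Supernatant analysed by C18 RP-HPLC.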

[19] = Stability in human plasma after 4 days by analytical RP-HPLC; assay type: ADME, cell-free; details: read-out: Stability; summary of the method: as §6
[20] = tested on: Escherichia coli; assay: Antibacterial activity against Escherichia coli MTCC 0723 after 18 hrs by micro dilution broth assay; assay type: functional; details: MTCC 0723, 18 h
Summary of the method: (§7)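 Broth microdilution (modified CLSI): mid-log inoculum at 10^5 CFU/mL in Mueller-Hinton broth; serial 2-fold dilutions of sample in 0.001% acetic acid with 0.2% BSA added. Incubated overnight at 37 °C with agitation; A600 read at 18 h. Drug-free culture and uninoculated broth as controls; triplicate.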

[21] = tested on: Escherichia coli; assay: Antibacterial activity against imipenem-resistant Escherichia coli PGI/ DML02292 clinical isolate after 18 hrs by micro dilution broth assay; assay type: functional; details: PGI/ DML02292, 18 h
[22] = tested on: Pseudomonas aeruginosa; assay: Antibacterial activity against Pseudomonas aeruginosa MTCC 2295 after 18 hrs by micro dilution broth assay; assay type: functional; details: MTCC 2295, 18 h; summary of the method: as §7
[23] = tested on: Staphylococcus aureus; assay: Antibacterial activity against Staphylococcus aureus MTCC 3160 after 18 hrs by micro dilution broth assay; assay type: functional; details: MTCC 3160, 18 h; summary of the method: as §7
[24] = tested on: Staphylococcus aureus; assay: Antibacterial activity against methicillin-resistant Staphylococcus aureus PGI/ DML03149 clinical isolate after 18 hrs by micro dilution broth assay; assay type: functional; details: PGI/ DML03149, 18 h
[25] = tested on: Bacillus subtilis; assay: Antibacterial activity against Bacillus subtilis MTCC 2763 after 18 hrs by micro dilution broth assay; assay type: functional; details: MTCC 2763, 18 h; summary of the method: as §7
[26] = Hemolytic activity in human RBCs; assay type: ADME, cell-based, Erythrocyte; details: red blood cells (RBCs)
Summary of the method: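 Washed fresh human erythrocytes, 4% (v/v) in PBS (35 mM phosphate, 150 mM NaCl, pH 7.2), mixed 1:1 with 2-fold dilutions in PBS. Incubated 1 h at 37 °C without agitation, then centrifuged at 1000 g for 5 min. Supernatant hemoglobin read at 440 nm; % hemolysis = 100(A−A0)/(At−A0).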

[27] = Therapeutic index, ratio of HC50 for human RBCs to MIC for Escherichia coli MTCC 0723; details: red blood cells (RBCs), read-out: TI
[28] = Therapeutic index, ratio of HC50 for human RBCs to MIC for Staphylococcus aureus MTCC 3160; details: red blood cells (RBCs), read-out: TI
[29] = tested on: Candida albicans; assay: Antifungal activity against Candida albicans ATCC 24433 after 48 to 72 hrs by M27-A method; assay type: functional; summary of the method: as §2
[30] = tested on: Candida albicans; assay: Antifungal activity against fluconazole-resistant Candida albicans PGI/ DML0109 clinical isolate after 48 to 72 hrs by M27-A method; assay type: functional; summary of the method: as §1
[31] = tested on: Cryptococcus neoformans; assay: Antifungal activity against Cryptococcus neoformans ATCC 2344 after 48 to 72 hrs by M27-A method; assay type: functional; summary of the method: as §2
[32] = tested on: Aspergillus fumigatus; assay: Antifungal activity against Aspergillus fumigatus ATCC 42203 after 24 hrs by M27-A method; assay type: functional; details: ATCC 42203, 24 h; summary of the method: as §2

SMILES: CCCCCCCCCCCCCC(=O)Nc1cccc(C(=O)NC(CCCN)C(=O)NC(CCCN)C(=O)NC(CCCN)C(=O)NC(CCCN)C(N)=O)c1 (configuration not stated) ({Myristoyl-3Abz}-[Orn][Orn][Orn][Orn]-NH2; configuration not given here)
- MIC [1]: 4 µg/mL (≈ 4.98 µM)
- MIC [2]: 3 µg/mL (≈ 3.74 µM)
- Activity [3]: Active
- growth inhibition (GI) [4]: Active
- FC [5]: 5
- FC [6]: 5
- Activity [7]: Active
- growth inhibition (GI) [8]: Active
- Activity [9]: 58%
- Activity [10]: 77%
- Activity [11]: 93%
- Activity [12]: 29%
- Activity [13]: Active
- Activity [14]: Active
- Activity [15]: inactive
- Activity [16]: Active
- Stability [17]: Stable
- Stability [18]: Stable
- remaining at 96 h [19]: 76%
- MIC [20]: 1.25 µg/mL (≈ 1.56 µM)
- MIC [21]: 3.1 µg/mL (≈ 3.86 µM)
- MIC [22]: 2 µg/mL (≈ 2.49 µM)
- MIC [23]: 1.5 µg/mL (≈ 1.87 µM)
- MIC [24]: 2 µg/mL (≈ 2.49 µM)
- MIC [25]: 10 µg/mL (≈ 12.5 µM)
- HC50 [26]: 500 µg/mL
- selectivity ratio [27]: 400
- selectivity ratio [28]: 333
- MIC [29]: 3.1 µg/mL (≈ 3.86 µM)
- MIC [30]: 4 µg/mL (≈ 4.98 µM)
- MIC [31]: 6.25 µg/mL (≈ 7.78 µM)
- MIC [32]: 2.25 µg/mL (≈ 2.8 µM)
